# Sampled rows, rich in hits. Any-hit rate of the full collection: about 2.5%.
# m5-HT2A agonist: mouse HTR2A agonism via beta-arrestin recruitment; activation, % at 7.6 µM; AID 624169; CHO-K1 mHTR2A beta-arrestin complementation, luminescence; percent of 30 µM serotonin response; P35363; hit rate 0.66% among 360,000;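 active = activation above a run cutoff, the mean activation of all tested compounds plus 3 SD, cut at about 14% in these data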;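 note: 0% = plate median of compound wells and 100% = 30 µM serotonin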
# VIM-2 inh: blocks Pseudomonas aeruginosa VIM-2 metallo-beta-lactamase; hit rate 0.89% among 290,000; purified VIM-2, nitrocefin hydrolysis, epi-absorbance fluorescence; inhibition, % at 5.6 µM;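 active = inhibition above the mean of all tested compounds plus 3 SD, cutoff set per screening run, cut at about 7.5% in these data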;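 note: red hydrolysis product quenches plate fluorescence so inhibitors raise well fluorescence; 0% = enzyme with DMSO and 100% = DMSO without enzyme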
# dFosB act: enhances mouse delta FosB homodimer DNA binding; P13346; purified delta FosB, TAMRA-CDK5 oligo fluorescence polarization; percent of positive-control signal above neutral wells; activation, % at 25 µM; hit rate 0.99% among 340,000; AID 493131;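 active = mean activation above about 17%, with every replicate also reaching it, limit read from the data, passing the limit was not always enough; inconclusive = only one of the two conditions met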
# Target sequence (P13346 whole entry, looked up): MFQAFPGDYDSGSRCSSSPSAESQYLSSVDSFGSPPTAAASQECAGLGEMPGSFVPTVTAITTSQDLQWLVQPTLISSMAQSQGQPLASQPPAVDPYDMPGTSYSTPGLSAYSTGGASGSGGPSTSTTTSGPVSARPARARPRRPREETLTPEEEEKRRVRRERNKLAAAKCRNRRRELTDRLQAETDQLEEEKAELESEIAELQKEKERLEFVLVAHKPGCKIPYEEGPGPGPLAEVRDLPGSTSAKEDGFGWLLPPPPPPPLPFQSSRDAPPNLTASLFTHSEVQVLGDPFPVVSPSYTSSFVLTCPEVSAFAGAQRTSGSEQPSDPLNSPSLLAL
# IMP-1 inhibitor: inhibitors of Pseudomonas aeruginosa IMP-1 metallo-beta-lactamase; AID 1556; purified IMP-1, nitrocefin hydrolysis, epi-absorbance fluorescence; hit rate 0.45% among 290,000; inhibition, % at 5.6 µM;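 active = inhibition above the mean plus 3 SD of all compounds in the same screening run, cut at about 4.5% in these data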;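 note: 0% = IMP-1 with DMSO and 100% = DMSO wells lacking enzyme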
#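 Test system: recombinant IMP-1 enzyme, purified / Medium: HEPES buffer pH 7.1 with ZnSO4 and Brij 35 / Doses: single dose, 5.6 µM / Times: 25 °C, 15 min preincubation, 25 min reaction / Detection: Epi-absorbance via hydrolysed-nitrocefin quenching of white-plate fluorescence, 480/530 nm, EDTA stop / Evaluation: percent inhibition from optical density relative to buffer-blank wells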
# * = called active by the depositor; ? = inconclusive; · = no result shown.
SMILES,m5-HT2A agonist,VIM-2 inh,dFosB act,IMP-1 inhibitor
Cc1cc(NC(=O)CSc2nc3sc(C)c(C)c3c(=O)n2C2CCCC2)no1,16.9*,-3.9,1.0,-2.2
Clc1ccc(Sc2ccc(/C=N/n3cnnc3)o2)cc1,-1.7,-3.8,-10.3,-1.6
O=P(O)(O)c1ccccc1OCCOCCOc1ccccc1P(=O)(O)O,1.5,22.6*,-4.9,-2.9
COc1ccc(CCNC(=O)CSc2nc3c(sc(=S)n3-c3ccccc3)c(=O)[nH]2)cc1OC,1.7,·,·,·
O=[N+]([O-])c1ccc(S(=O)(=O)Nc2nnc(C(F)(F)F)s2)cc1,-1.5,-2.5,-4.9,-3.8
NC(=O)C1CCN(C2=C(NS(=O)(=O)c3ccccc3)C(=O)c3ccccc3C2=O)CC1,6.2,8.8*,-5.7,0.2
S=c1[nH]nc(-c2ccc3ccccc3n2)n1-c1ccc2ncccc2c1,2.8,4.0,-1.0,-0.3
Cc1ccc(NC2CCCN(C(=O)CCCN3CCCCC3=O)C2)cc1C (stereo not drawn),9.9,-1.8,-6.1,-3.4
CCC1(c2ccccc2)NC(=O)N(CC(=O)NCCN2C(=O)S/C(=C\c3cccnc3)C2=O)C1=O (stereo not drawn),3.2,·,-2.4,·
COc1ccc(C(=O)Nc2ccc(Cn3ccnc3)cc2)cc1OC,1.9,8.5*,-15.1,-3.3
CN(CC(=O)Nc1ccc(Cl)c(C(F)(F)F)c1)C(=O)c1cc(=O)[nH]c2ccccc12,-6.7,·,-21.5,·
CN(C)/C=C/C(=O)c1cc(N2CCOCC2)ccc1[N+](=O)[O-],-2.6,-1.7,-6.6,7.4*
O=C(O)c1cccc(S(=O)(=O)Nc2ccc(Oc3ccccc3)cc2)c1,4.9,·,-5.1,·
COc1cccc(-c2nc(-c3ccc4c(c3)-c3ccccc3S4(=O)=O)c(-c3ccccc3)[nH]2)c1OC,5.0,-2.3,8.0,4.8*
Cc1occc1C(=O)N1CCN(c2ccccc2)CC1,-0.1,-3.5,0.3,-1.8
CCOc1ccccc1N(CC(=O)Nc1ccc(S(=O)(=O)N2CCOCC2)cc1)S(C)(=O)=O,-1.2,-0.8,-6.1,-2.3
COc1ccccc1N1CCN(C(=O)CSc2ncccc2-c2nc3ccccc3[nH]2)CC1,-2.5,-3.5,-17.3,-3.5
CCn1cc(S(=O)(=O)c2ccc(C)cc2)c(=O)c2cc(F)c(N3CCN(C)CC3)cc21,1.3,7.9*,-4.8,-0.5
Cc1cc(C)c([N+](=O)[O-])cc1-c1ccc(/C=N/c2c(-c3ccco3)nc3ccccn23)o1,1.4,4.3,-9.2,9.2*
CC(=C/c1ccccc1)/C=N/NC(=O)c1nnn(-c2nonc2N)c1CN1CCC(C)CC1,2.3,0.6,-11.5,-0.3
CN(C)S(=O)(=O)c1cccc(NC(=S)N/N=C/c2ccc(O)c(O)c2O)c1,-1.7,0.7,-4.6,-1.9
COc1cc(/C=N/NC(=O)c2ccc(COc3ccccc3Cl)o2)cc(Br)c1O,-0.2,-1.4,34.4*,-2.6
COc1ccc(/C=C/C(=O)NC(=S)NNC(=O)c2cnccn2)cc1,-2.5,-3.7,16.9*,-1.3
CCOC(=O)N1CCN(c2c(-c3ccc(C(C)C)cc3)c(=O)c2=O)CC1,0.4,0.5,-11.2,5.3*
Cc1cccc(NC(=S)N/N=C/c2cccc([N+](=O)[O-])c2)c1,-5.5,-1.8,8.9,-1.4
SMILES,m5-HT2A agonist,VIM-2 inh,dFosB act,IMP-1 inhibitor
COc1ccc(OC)c(Nc2c3ccccc3nc3ccccc23)c1,-11.8,11.2*,36.6*,-3.9
Cc1c(Br)c(C(=O)N2CCc3ccccc32)nn1C,-3.2,-4.8,-4.4,10.2*
COc1ccc(S(=O)(=O)c2c(N)n(Cc3ccco3)c3nc4ccccc4nc23)cc1,1.6,4.7,-4.2,5.6*
CN(C)c1cc(-c2ccc(Cl)c(Cl)c2)oc(=O)c1Cl,-1.7,-1.9,-0.5,5.4*
CCOC(=O)C1(C)CCCN(C(=O)c2cccc3ccccc23)C1 (stereo not drawn),7.7,·,·,·
NCCNC(=O)Cn1c(=O)c2c3c(sc2n(Cc2ccccc2)c1=O)CCCC3,0.1,8.2*,9.9,-0.6
CSc1nc2nccc(-c3ccc4c(c3)OCO4)n2n1,-2.6,10.8*,-13.1,-5.8
COc1cc(C(=O)Nc2cccc(NC(=O)c3ccccc3)c2)cc(OC)c1OC,5.4,-0.8,-19.4,-4.5
COc1ccc(S(=O)(=O)N2CC(=O)Nc3ccccc32)cc1Cl,0.1,3.0,-10.0,1.6
Cc1cc(Nc2ccc(Cl)cc2)nc(NCc2ccccc2)n1,-8.6,-1.8,38.0*,-1.8
Cc1cccn2c(=O)c3cc(C(=O)N4CCCCC4C)sc3nc12 (stereo not drawn),-1.6,·,-20.2,·
O=S(=O)(Nc1cccc(-n2cnnn2)c1)c1ccccc1F,1.8,-1.7,1.8,-3.8
Cc1cc(C(=O)Nc2ccc3c(c2)CCC3)ccc1[N+](=O)[O-],0.9,·,·,·
COc1ccc(/C(=C/Nc2cccc(Br)c2)C(C)=O)cc1OC,-6.2,9.9*,-6.9,-3.0
COc1cc(NC(=S)NCCCN2CCOCC2)c(OC)cc1Cl,-0.8,-1.4,-2.3,-3.2
COC(=O)c1ccc2c(c1)C(C)(C)C(/C=C/c1ccccc1O)=[N+]2C,-7.5,-0.5,111.0*,-1.8
CCOC(=O)c1c(NC(=O)c2cccc(N3C(=O)CCC3=O)c2)sc2c1CCN(CC)C2,0.0,7.9*,-17.0,-0.9
COC(=O)c1oc2ccc(Br)cc2c1NC(=O)CCN1CCOCC1,1.6,0.8,0.4,-0.2
COc1ccc(-c2cc3c(=O)n(CC(=O)Nc4cccc(Cl)c4)nc(C)n3n2)cc1,-1.8,-2.7,23.9*,-2.7
COc1ccc(OC)c(N2CC(O)(c3cccs3)[N+]3=C2SCCC3)c1 (stereo not drawn),-6.6,8.2*,0.5,-0.9
CC(=O)N1c2ccc(S(=O)(=O)NCCC(=O)Nc3ccc(OC(F)(F)F)cc3)cc2CC1C (stereo not drawn),0.9,-1.2,-12.5,-1.9
CCn1c(C)cc2c(c1=O)C(c1ccc3c(c1)OCO3)C(C#N)=C(N)O2 (stereo not drawn),14.5*,1.0,-2.7,1.1
O=C(Cc1ccc(-c2ccccc2)cc1)Nc1ccccn1,-3.9,-1.7,-4.5,33.7*
CSc1nnc(-c2cc[n+](C)cc2)n1CCO,-1.0,-3.7,6.2,4.9*
COc1ccc(F)cc1C(=O)C1CCCN(C(=O)Cc2c(C)noc2C)C1 (stereo not drawn),0.7,8.3*,-1.3,-0.7
SMILES,m5-HT2A agonist,VIM-2 inh,dFosB act,IMP-1 inhibitor
Cc1cccn2c(=O)c3cc(C(=O)N4CC(C)CC(C)C4)sc3nc12 (stereo not drawn),-3.6,11.6*,-25.7,-1.8
O=C(COC(=O)/C=C/c1ccc(S(=O)(=O)N2CCOCC2)cc1)Nc1ccccc1F,-0.2,·,6.2,·
CN1/C(=C\C=C2/SC(=S)NC2=O)C(C)(C)c2ccccc21,-2.1,5.5,69.6*,3.6
Cc1ccc(C(C)C)c(OCc2nn(CC(=O)c3ccc(OC(F)F)cc3)c3[n+]2CCCCC3)c1,-7.9,-4.1,-12.4,-3.0
CC1(C)OC(=O)C(=Cc2ccc(-c3ccc(S(N)(=O)=O)cc3)o2)C(=O)O1,1.5,1.1,1.9,34.3*
Cn1cc(C2=C(c3ccc(Cl)cc3Cl)C(=O)NC2=O)c2ccccc21,-2.6,2.7,-16.1,4.9*
COc1ccc(NC(=S)N(CCCN2CCCC2)Cc2cccn2Cc2ccc(Cl)cc2)cc1Cl,-11.3,-2.2,47.8*,-0.1
CCOc1ccc(-c2c(C#N)c(N)nc3c2c(=O)n(C)c(=O)n3C)cc1OC,-3.5,-2.2,-4.1,7.6*
Cc1cc(C)cc(OC(=O)COc2ccccc2C)c1,-3.4,0.1,-2.2,-0.4
CCOc1ccc(NC(=O)C2CCCN(S(=O)(=O)c3cnc[nH]3)C2)cc1 (stereo not drawn),-4.0,-3.3,-1.1,-1.4
O=C(NN=Cc1ccccc1C(=O)O)c1cccc(S(=O)(=O)Nc2cccc(C(F)(F)F)c2)c1,-2.0,·,-2.9,·
